# Laboratory results published in ChEMBL document CHEMBL4270599, “Synthesis of a 3'-C-ethynyl-β-d-ribofuranose purine nucleoside library: Discovery of C7-deazapurine analogs as potent antiproliferative nucleosides” (Eur J Med Chem, 2018).
# What was measured:
# [1] = tested on: HOP-92; test: Growth inhibition of human HOP92 cells assessed as cell growth at 10^-7 M incubated for 48 hrs by sulforhodamine B assay relative to control; type: functional; conditions: HOP-92, 48 h, read-out: Activity
# [2] = tested on: SNB-75; test: Growth inhibition of human SNB75 cells assessed as cell growth at 10^-6 M incubated for 48 hrs by sulforhodamine B assay relative to control; type: functional; conditions: SNB-75, 48 h, read-out: Activity
# [3] = tested on: CCRF-CEM; test: Cytotoxicity against human CCRF-CEM cells after 48 hrs by SRB assay; type: functional; conditions: for CC50: read-out: pLC50 (the source's name) (converted)
# [4] = tested on: NCI-H23; test: Growth inhibition of human NCI-H23 cells assessed as cell growth at 10^-8 M incubated for 48 hrs by sulforhodamine B assay relative to control; type: functional; conditions: NCI-H23, 48 h, read-out: Activity
# [5] = tested on: MDA-MB-231; test: Growth inhibition of human MDA-MB-231 cells assessed as cell growth at 10^-4 M incubated for 48 hrs by sulforhodamine B assay relative to control; type: functional; conditions: MDA-MB-231, 48 h, read-out: Activity
# [6] = tested on: TK-10; test: Growth inhibition of human TK10 cells assessed as cell growth at 10^-7 M incubated for 48 hrs by sulforhodamine B assay relative to control; type: functional; conditions: TK-10, 48 h, read-out: Activity
# [7] = tested on: HOP-92; test: Growth inhibition of human HOP92 cells assessed as cell growth at 10^-8 M incubated for 48 hrs by sulforhodamine B assay relative to control; type: functional; conditions: HOP-92, 48 h, read-out: Activity
# [8] = tested on: MOLT-4; test: Cytotoxicity against human MOLT4 cells after 48 hrs by SRB assay; type: functional; conditions: MOLT-4, 48 h; for CC50: read-out: pLC50 (the source's name) (converted)
# [9] = tested on: MDA-MB-468; test: Cytotoxicity against human MDA-MB-468 cells after 48 hrs by SRB assay; type: functional; conditions: MDA-MB-468, 48 h
# [10] = tested on: IGROV-1; test: Growth inhibition of human IGROV1 cells assessed as cell growth at 10^-4 M incubated for 48 hrs by sulforhodamine B assay relative to control; type: functional; conditions: IGROV-1, 48 h, read-out: Activity
# [11] = tested on: OVCAR-5; test: Cytotoxicity against human OVCAR5 cells after 48 hrs by SRB assay; type: functional; conditions: OVCAR-5, 48 h; for CC50: read-out: LC50 (the source's name)
# [12] = tested on: MOLT-4; test: Growth inhibition of human MOLT4 cells assessed as cell growth at 10^-7 M incubated for 48 hrs by sulforhodamine B assay relative to control; type: functional; conditions: MOLT-4, 48 h, read-out: Activity
# [13] = tested on: MDA-MB-231; test: Cytotoxicity against human MDA-MB-231 cells after 48 hrs by SRB assay; type: functional; conditions: MDA-MB-231, 48 h; for CC50: read-out: LC50 (the source's name)
# [14] = tested on: SN12C; test: Growth inhibition of human SN12C cells assessed as cell growth at 10^-7 M incubated for 48 hrs by sulforhodamine B assay relative to control; type: functional; conditions: read-out: Activity
# [15] = tested on: NCI/ADR-RES; test: Growth inhibition of human NCI/ADR-RES cells assessed as cell growth at 10^-8 M incubated for 48 hrs by sulforhodamine B assay relative to control; type: functional; conditions: read-out: Activity
# [16] = tested on: A549; test: Cytotoxicity against human A549 cells after 48 hrs by SRB assay; type: functional; conditions: A549, 48 h
# [17] = tested on: MOLT-4; test: Growth inhibition of human MOLT4 cells assessed as cell growth at 10^-8 M incubated for 48 hrs by sulforhodamine B assay relative to control; type: functional; conditions: MOLT-4, 48 h, read-out: Activity
# [18] = tested on: LOX IMVI; test: Cytotoxicity against human LOXIMVI cells after 48 hrs by SRB assay; type: functional
# [19] = tested on: HCT-116; test: Growth inhibition of human HCT116 cells assessed as cell growth at 10^-4 M incubated for 48 hrs by sulforhodamine B assay relative to control; type: functional; conditions: HCT-116, 48 h, read-out: Activity
# [20] = tested on: ACHN; test: Growth inhibition of human ACHN cells assessed as cell growth at 10^-4 M incubated for 48 hrs by sulforhodamine B assay relative to control; type: functional; conditions: read-out: Activity
# [21] = tested on: SR; test: Cytotoxicity against human SR cells after 48 hrs by SRB assay; type: functional; conditions: for CC50: read-out: LC50 (the source's name)
# [22] = tested on: LOX IMVI; test: Growth inhibition of human LOXIMVI cells assessed as cell growth at 10^-8 M incubated for 48 hrs by sulforhodamine B assay relative to control; type: functional; conditions: read-out: Activity
# [23] = tested on: HUVEC; test: Antiproliferative activity against HUVEC cells after 4 days by Coulter counter method; type: cell-based; conditions: Homo sapiens, 96 h
# Method in brief: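 Primary HUVEC, primary HMVEC-d and the HMEC-1 line seeded at 20,000 cells/well in gelatin-coated plates in EC growth medium (EGM2). After overnight incubation, 5-fold compound dilutions added. Cells proliferated four days with compound, then trypsinized and counted by Coulter counter to derive IC₅₀.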
# [24] = tested on: HCT-15; test: Growth inhibition of human HCT15 cells assessed as cell growth at 10^-5 M incubated for 48 hrs by sulforhodamine B assay relative to control; type: functional; conditions: HCT-15, 48 h, read-out: Activity
# [25] = tested on: Hs-578T; test: Growth inhibition of human Hs 578T cells assessed as cell growth at 10^-8 M incubated for 48 hrs by sulforhodamine B assay relative to control; type: functional; conditions: read-out: Activity
# [26] = tested on: NCI-H322M; test: Growth inhibition of human NCI-H322M cells assessed as cell growth at 10^-6 M incubated for 48 hrs by sulforhodamine B assay relative to control; type: functional; conditions: read-out: Activity
# [27] = tested on: HCT-15; test: Growth inhibition of human HCT15 cells assessed as cell growth at 10^-6 M incubated for 48 hrs by sulforhodamine B assay relative to control; type: functional; conditions: HCT-15, 48 h, read-out: Activity
# [28] = tested on: SR; test: Growth inhibition of human SR cells assessed as cell growth at 10^-6 M incubated for 48 hrs by sulforhodamine B assay relative to control; type: functional; conditions: read-out: Activity
# [29] = tested on: HT-29; test: Growth inhibition of human HT-29 cells assessed as cell growth at 10^-6 M incubated for 48 hrs by sulforhodamine B assay relative to control; type: functional; conditions: HT-29, 48 h, read-out: Activity
# [30] = tested on: SNB-19; test: Growth inhibition of human SNB19 cells assessed as cell growth at 10^-5 M incubated for 48 hrs by sulforhodamine B assay relative to control; type: functional; conditions: SNB-19, 48 h, read-out: Activity
# [31] = tested on: SF-268; test: Growth inhibition of human SF268 cells assessed as cell growth at 10^-8 M incubated for 48 hrs by sulforhodamine B assay relative to control; type: functional; conditions: SF-268, 48 h, read-out: Activity
# [32] = tested on: Malme-3M; test: Growth inhibition of human MALME-3M cells assessed as cell growth at 10^-6 M incubated for 48 hrs by sulforhodamine B assay relative to control; type: functional; conditions: read-out: Activity
# [33] = read-out: LC50 (the source's name)
# [34] = read-out: pLC50 (the source's name) (converted)
compound,measurement,setting,value
C#C[C@@]1(O)[C@@H](CO)O[C@@H](n2cc(I)c3c(N)ncnc32)[C@@H]1O,growth at 0.1 µM,[1],38 to 70%
same,growth at 1 µM,[2],27 to 39%
same,GI50,[3]; read-out: GI50,249 to 295 nM
same,TGI,[3]; read-out: TGI,> 100000 nM
same,CC50,[3],> 100000 nM
same,TGI,[3]; read-out: pTGI,> 100000 nM
same,growth at 0.01 µM,[4],87 to 91%
same,growth at 100 µM,[5],11 to 12%
same,growth at 0.1 µM,[6],85 to 96%
same,growth at 0.01 µM,[7],58 to 74%
same,GI50,[8]; read-out: GI50,48.9 to 108 nM
same,TGI,[8]; read-out: TGI,831 nM
same,CC50,[8],> 100000 nM
same,TGI,[8]; read-out: pTGI (converted),832 nM
same,GI50,[9]; read-out: GI50,147 to 158 nM
same,CC50,[9]; [33],5510 to 5650 nM
same,TGI,[9]; read-out: TGI,421 to 746 nM
same,growth at 100 µM,[10],2 to 3%
same,GI50,[11]; read-out: GI50,515 to 1690 nM
same,CC50,[11],> 100000 nM
same,TGI,[11]; read-out: TGI,> 100000 nM
same,TGI,[11]; read-out: pTGI (converted),> 100000 nM
same,growth at 0.1 µM,[12],39 to 52%
same,GI50,[13]; read-out: GI50,168 to 204 nM
same,CC50,[13],> 100000 nM
same,TGI,[13]; read-out: TGI,> 100000 nM
same,TGI,[13]; read-out: pTGI (converted),> 100000 nM
same,growth at 0.1 µM,[14],43 to 54%
same,growth at 0.01 µM,[15],86 to 88%
same,GI50,[16]; read-out: GI50,297 to 589 nM
same,CC50,[16]; [33],> 100000 nM
same,TGI,[16]; read-out: TGI,> 100000 nM
same,TGI,[16]; read-out: pTGI (converted),> 100000 nM
same,growth at 0.01 µM,[17],75 to 83%
same,GI50,[18]; read-out: GI50,39.7 to 81.2 nM
same,CC50,[18]; [33],> 100000 nM
same,TGI,[18]; read-out: TGI,241 to 1220 nM
same,growth at 100 µM,[19],4%
same,growth at 100 µM,[20],1%
same,GI50,[21]; read-out: GI50,182 to 378 nM
same,CC50,[21],> 100000 nM
same,TGI,[21]; read-out: TGI,8150 to 100000 nM
same,growth at 0.01 µM,[22],85 to 93%
same,IC50,[23],9.9 nM
same,growth at 10 µM,[24],2 to 3%
same,growth at 0.01 µM,[25],78 to 87%
same,growth at 1 µM,[26],37 to 44%
same,growth at 1 µM,[27],11 to 20%
same,growth at 1 µM,[28],21 to 24%
same,growth at 1 µM,[29],9 to 13%
same,growth at 10 µM,[30],2 to 3%
same,growth at 0.01 µM,[31],92%
same,growth at 1 µM,[32],39 to 61%
C#C[C@@]1(O)[C@@H](CO)O[C@@H](n2cc(F)c3c(N)ncnc32)[C@@H]1O,growth at 0.1 µM,[1],-1%
same,growth at 1 µM,[2],52%
same,TGI,[3]; read-out: TGI,> 100000 nM
same,GI50,[3]; read-out: pGI50 (converted),339 nM
same,CC50,[3],> 100000 nM
same,TGI,[3]; read-out: pTGI,> 100000 nM
same,growth at 0.01 µM,[4],97%
same,growth at 100 µM,[5],-35%
same,growth at 0.1 µM,[6],102%
same,growth at 0.01 µM,[7],121%
same,TGI,[8]; read-out: TGI,> 100000 nM
same,GI50,[8]; read-out: pGI50 (converted),302 nM
same,CC50,[8],> 100000 nM
same,TGI,[8]; read-out: pTGI (converted),> 100000 nM
same,TGI,[9]; read-out: TGI,1530 nM
same,GI50,[9]; read-out: pGI50 (converted),302 nM
same,CC50,[9]; [34],7940 nM
same,TGI,[9]; read-out: pTGI (converted),1550 nM
same,growth at 100 µM,[10],-38%
same,CC50,[11],> 100000 nM
same,TGI,[11]; read-out: TGI,> 100000 nM
same,GI50,[11]; read-out: pGI50 (converted),1780 nM
same,TGI,[11]; read-out: pTGI (converted),> 100000 nM
same,growth at 0.1 µM,[12],86%
same,CC50,[13],> 100000 nM
same,TGI,[13]; read-out: TGI,2980 nM
same,GI50,[13]; read-out: pGI50 (converted),380 nM
same,TGI,[13]; read-out: pTGI (converted),2950 nM
same,growth at 0.1 µM,[14],80%
same,growth at 0.01 µM,[15],100%
same,TGI,[16]; read-out: TGI,2640 nM
same,GI50,[16]; read-out: pGI50 (converted),380 nM
same,CC50,[16]; [34],> 100000 nM
same,TGI,[16]; read-out: pTGI (converted),2630 nM
same,growth at 0.01 µM,[17],99%
same,TGI,[18]; read-out: TGI,1110 nM
same,GI50,[18]; read-out: pGI50 (converted),282 nM
same,CC50,[18]; [34],4570 nM
same,TGI,[18]; read-out: pTGI (converted),1120 nM
same,growth at 100 µM,[19],1%
same,growth at 100 µM,[20],2%
same,CC50,[21],> 100000 nM
same,TGI,[21]; read-out: TGI,> 100000 nM
same,GI50,[21]; read-out: pGI50 (converted),186 nM
same,TGI,[21]; read-out: pTGI,> 100000 nM
same,growth at 0.01 µM,[22],96%
same,IC50,[23],67 nM
same,growth at 10 µM,[24],-18%
same,growth at 0.01 µM,[25],92%
same,growth at 1 µM,[26],31%
same,growth at 1 µM,[27],18%
same,growth at 1 µM,[28],9%
same,growth at 1 µM,[29],11%
same,growth at 10 µM,[30],7%
same,growth at 0.01 µM,[31],100%
same,growth at 1 µM,[32],12%
